Assay results taken from ChEMBL document CHEMBL1122463, “2,3-dihydro-3-(1-pyrryl)spiro[benzofuran-2,4'-piperidine]s and 2,3-dihydro-3-(1-pyrryl)spiro[benzofuran-2,3'-pyrrolidine]s: novel antihypertensive agents” (1983).
“And” between values parts separate entries of the source, which are not always exact repeats. Equal entries are not always repeated.

Columns and labels:
Canis familiaris [1] = test: Effect of compound at a dose of 10 mg/kg iv, on standard cardiovascular in anesthetized normotensive dogs after administration of isoproterenol.; format: functional, Canis lupus familiaris, Heart
Method in brief: (§1)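 Trachea intubated, artificially respired, bilateral vagotomy. Femoral artery cannulated for BP, femoral vein for drugs. BP and heart rate recorded continuously. Each iv challenge given twice predrug for matched responses and once after test drug. Doses: epinephrine and norepinephrine 0.5 to 1.0 μg/kg; isoproterenol and carbachol 0.25 μg/kg.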

Canis familiaris [2] = test: Mean Heart rate before administration at a dose of 10 mg/kg iv.; format: functional, Canis lupus familiaris
Rattus norvegicus [3] = test: (§2) Oral hypotensive activity in spontaneously hypertensive rats by using tail-cuff method measured as change in systolic BP at the dose of 10 mg/kg po.; format: functional, Blood
Method in brief: (§3)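 Okamoto-Aoki spontaneously hypertensive rats. Compound suspended in distilled water with Tween 80, given po daily, screening dose 50 mg/kg, dose-response at 50, 30, 10 or 3 mg/kg unless stated. Systolic BP by tail-cuff plethysmography on day 1 predose and 2 h, day 3 predose and 2 h, and day 5 predose, 2 and 4 h. Reported as peak decrease on day 3 (or day 5) at 2 h ± SEM. n = 4 in screen, 4–8 per dose.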

Rattus norvegicus [4] = test: Hypotensive activity in renal hypertensive rats by using tail-cuff method measured as post drug BP (day/h) after administration of 10 mg/kg dose po;(day/h=1/2); format: functional, Blood
Method in brief: (§4)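 Renal hypertension made in male Sprague-Dawley rats (Grollman modification). Under pentobarbital (50 mg/kg ip), the right kidney was removed and silk sutures tied around both poles of the left kidney to constrict it. After 3 weeks, rats with systolic BP >150 mmHg were used. Compound given po daily to 4 rats. Systolic BP by tail-cuff plethysmography at the listed day/hour after dosing.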

Canis familiaris [5] = test: Mean arterial BP before administration at a dose of 10 mg/kg iv.; format: functional, Canis lupus familiaris
Rattus norvegicus [6] = test: hypotensive activity in renal hypertensive rats by using tail-cuff method measured as post drug BP (day/h) after administration of 10 mg/kg dose po;(day/h=3/2); format: functional, Blood
Method in brief: (§5)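 Renal hypertension (modified Grollman) was made in male Sprague-Dawley rats under pentobarbital sodium 50 mg/kg ip. The right kidney was removed, and silk sutures around both poles of the left kidney constricted the parenchyma. After 3 weeks of stabilization, rats with systolic BP >150 mmHg were used. Compounds were given orally. Systolic BP was measured by tail-cuff predose and at the stated day/h after dosing.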

Rattus norvegicus [7] = test: Hypotensive activity in renal hypertensive rats by using tail-cuff method measured as initial BP at the dose of 10 mg/kg po.; format: functional, Blood; method in brief: as §4
Canis familiaris [8] = test: Hemodynamic effect in sinoaortic- deafferented hypertensive dog measured as heart rate after 5 min of 5 mg/kg dose; format: functional, Canis lupus familiaris
Rattus norvegicus [9] = test: as §2; format: functional, Blood; remark: listed apart in the source
Method in brief: (§6)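 SHR of the Okamoto-Aoki strain, dosed orally every day with compound suspended in distilled water with Tween 80. Systolic pressure was taken by tail-cuff plethysmography on day 1 (predose, 2 h), day 3 (predose, 2 h) and day 5 (predose, 2 and 4 h). Initial BP is the pretreatment systolic pressure, with 4–8 rats per dose in the dose-response screen.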

Canis familiaris [10] = test: Hemodynamic effect in sinoaortic- deafferented hypertensive dog measured as left ventricular pressure after 60 min of 5 mg/kg; format: functional, Canis lupus familiaris, Heart left ventricle
Canis familiaris [11] = test: Hemodynamic effect in sinoaortic- deafferented hypertensive dog measured as mean arterial BP after 0 min of 5 mg/kg dose; format: functional, Canis lupus familiaris
Canis familiaris [12] = test: Effect of compound at a dose of 10 mg/kg iv, on standard cardiovascular in anesthetized normotensive dogs before administration of carbachol; format: functional, Canis lupus familiaris, Heart; method in brief: as §1
Rattus norvegicus [13] = test: (§7) Oral hypotensive activity in spontaneously hypertensive rats by using tail-cuff method measured as change in systolic BP at the dose of 25 mg/kg po.; format: functional, Blood; method in brief: as §6
Canis familiaris [14] = test: Effect of compound at a dose of 10 mg/kg iv, on standard cardiovascular in anesthetized normotensive dogs before administration of norepinephrine.; format: functional, Canis lupus familiaris, Heart; method in brief: as §1
Canis familiaris [15] = test: Effect of compound at a dose of 10 mg/kg iv, on standard cardiovascular in anesthetized normotensive dogs before administration of epinephrine.; format: functional, Canis lupus familiaris, Heart; method in brief: as §1
Rattus norvegicus [16] = test: (§8) Oral hypotensive activity in spontaneously hypertensive rats by using tail-cuff method measured as change in systolic BP at the dose of 5 mg/kg po.; format: functional, Blood; method in brief: as §3
Canis familiaris [17] = test: Hemodynamic effect in sinoaortic- deafferented hypertensive dog measured as left ventricular pressure after 0 min of 5 mg/kg; format: functional, Canis lupus familiaris, Heart left ventricle
Rattus norvegicus [18] = test: (§9) Oral hypotensive activity in spontaneously hypertensive rats by using tail-cuff method measured as change in systolic BP at the dose of 50 mg/kg po.; format: functional, Blood; method in brief: as §3
Rattus norvegicus [19] = test: as §8; format: functional, Blood; remark: listed apart in the source
Method in brief: (§10)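 Okamoto-Aoki strain spontaneously hypertensive rats. Compounds were suspended in distilled water with Tween 80 and given orally every day at 50, 30, 10 or 3 mg/kg. Systolic BP was measured by tail-cuff plethysmography on day 1 (predose and 2 h), day 3 (predose and 2 h) and day 5 (predose, 2 and 4 h). The screen used 4 rats; dose-response used 4–8 rats per dose.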

Rattus norvegicus [20] = test: as §9; format: functional, Blood; method in brief: as §10; remark: listed apart in the source
Rattus norvegicus [21] = test: hypotensive activity in renal hypertensive rats by using tail-cuff method measured as post drug BP (day/h) after administration of 10 mg/kg dose po;(day/h=3/0); format: functional, Blood; method in brief: as §5
Canis familiaris [22] = test: Hemodynamic effect in sinoaortic- deafferented hypertensive dog measured as mean arterial BP after 5 min of 5 mg/kg dose; format: functional, Canis lupus familiaris
Canis familiaris [23] = test: Hemodynamic effect in sinoaortic- deafferented hypertensive dog measured as mean arterial BP after 30 min of 5 mg/kg dose; format: functional, Canis lupus familiaris
Canis familiaris [24] = test: Effect of compound at a dose of 10 mg/kg iv, on standard cardiovascular in anesthetized normotensive dogs before administration of tyramine.; format: functional, Canis lupus familiaris, Heart; method in brief: as §1
Canis familiaris [25] = test: Hemodynamic effect in sinoaortic- deafferented hypertensive dog measured as heart rate after 0 min of 5 mg/kg dose; format: functional, Canis lupus familiaris
Canis familiaris [26] = test: Mean arterial BP after administration at a dose of 10 mg/kg iv.; format: functional, Canis lupus familiaris
Canis familiaris [27] = test: Hemodynamic effect in sinoaortic- deafferented hypertensive dog measured as left ventricular pressure after 5 min of 5 mg/kg; format: functional, Canis lupus familiaris, Heart left ventricle
Rattus norvegicus [28] = test: as §7; format: functional, Blood; method in brief: as §3; remark: listed apart in the source
Canis familiaris [29] = test: Hemodynamic effect in sinoaortic- deafferented hypertensive dog measured as left ventricular pressure after 30 min of 5 mg/kg; format: functional, Canis lupus familiaris, Heart left ventricle
Canis familiaris [30] = test: Effect of compound at a dose of 10 mg/kg iv, on standard cardiovascular in anesthetized normotensive dogs before administration of isoproterenol.; format: functional, Canis lupus familiaris, Heart; method in brief: as §1
Canis familiaris [31] = test: Effect of compound at a dose of 10 mg/kg iv, on standard cardiovascular in anesthetized normotensive dogs after administration of epinephrine.; format: functional, Canis lupus familiaris, Heart; method in brief: as §1
Canis familiaris [32] = test: Mean Heart rate after. administration at a dose of 10 mg/kg iv.; format: functional, Canis lupus familiaris
Canis familiaris [33] = test: Hemodynamic effect in sinoaortic- deafferented hypertensive dog measured as mean arterial BP after 60 min of 5 mg/kg dose; format: functional, Canis lupus familiaris
Rattus norvegicus [34] = test: hypotensive activity in renal hypertensive rats by using tail-cuff method measured as post drug BP (day/h) after administration of 10 mg/kg dose po;(day/h=2/2); format: functional, Blood; method in brief: as §5
Canis familiaris [35] = test: Hemodynamic effect in sinoaortic- deafferented hypertensive dog measured as heart rate after 60 min of 5 mg/kg dose; format: functional, Canis lupus familiaris
Canis familiaris [36] = test: Hemodynamic effect in sinoaortic- deafferented hypertensive dog measured as heart rate after 30 min of 5 mg/kg dose; format: functional, Canis lupus familiaris
Canis familiaris [37] = test: Effect of compound at a dose of 10 mg/kg iv, on standard cardiovascular in anesthetized normotensive dogs after administration of norepinephrine.; format: functional, Canis lupus familiaris, Heart; method in brief: as §1
Canis familiaris [38] = test: Effect of compound at a dose of 10 mg/kg iv, on standard cardiovascular in anesthetized normotensive dogs after administration of carbachol; format: functional, Canis lupus familiaris, Heart; method in brief: as §1
Canis familiaris [39] = test: Effect of compound at a dose of 10 mg/kg iv, on standard cardiovascular in anesthetized normotensive dogs after administration of tyramine.; format: functional, Canis lupus familiaris, Heart; method in brief: as §1

CN1CCC2(CC1)Oc1ccccc1C2n1cccc1 (centres undefined)
BP (Canis familiaris [1]): -30 mmHg | Rate (Canis familiaris [2]): 147 beats min-1 | Delta blood pressure (Rattus norvegicus [3]): 50 mmHg | BP (Rattus norvegicus [4]): 196 mmHg | BP (Canis familiaris [5]): 117 mmHg | BP (Rattus norvegicus [6]): 97 mmHg | BP (Rattus norvegicus [7]): 206 mmHg | Rate (Canis familiaris [8]): 154 beats min-1 | BP (Rattus norvegicus [9]): 190 mmHg | dP/dt (Canis familiaris [10]): 23.4 1/Pmax s | BP (Canis familiaris [11]): 175 mmHg | BP (Canis familiaris [12]): -49.2 mmHg | BP (Rattus norvegicus [13]): 196 mmHg | BP (Canis familiaris [14]): 57 mmHg | BP (Canis familiaris [15]): 53.7 mmHg | Delta blood pressure (Rattus norvegicus [16]): 30 mmHg | dP/dt (Canis familiaris [17]): 24.2 1/Pmax s | Delta blood pressure (Rattus norvegicus [18]): 39 mmHg | BP (Rattus norvegicus [19]): 184 mmHg | BP (Rattus norvegicus [20]): 202 mmHg | BP (Rattus norvegicus [21]): 183 mmHg | BP (Canis familiaris [22]): 123 mmHg | BP (Canis familiaris [23]): 129 mmHg | BP (Canis familiaris [24]): 52.5 mmHg | Rate (Canis familiaris [25]): 194 beats min-1 | BP (Canis familiaris [26]): 82.3 mmHg | dP/dt (Canis familiaris [27]): 26 1/Pmax s | Delta blood pressure (Rattus norvegicus [28]): 58 mmHg | dP/dt (Canis familiaris [29]): 26.2 1/Pmax s | BP (Canis familiaris [30]): -38 mmHg | BP (Canis familiaris [31]): 67 mmHg | Rate (Canis familiaris [32]): 113 beats min-1 | BP (Canis familiaris [33]): 129 mmHg | BP (Rattus norvegicus [34]): 184 mmHg and 170 mmHg | Rate (Canis familiaris [35]): 160 beats min-1 | Rate (Canis familiaris [36]): 174 beats min-1 | BP (Canis familiaris [37]): 58 mmHg | BP (Canis familiaris [38]): -29.7 mmHg | BP (Canis familiaris [39]): 48 mmHg
